# Rpn11 block = Rpn11 (PSMD14) deubiquitinase inhibitors, primary screen, biochemical, fluorescence polarization, uHTS | 26S proteasome non-ATPase regulatory subunit 14 (Homo sapiens), O00487 | human 26S proteasome, Ub4-pepOG fluorescence polarization; 20S core pre-blocked with epoxomicin | inhibition, % at 20 µM | hit rate 0.59% among 360,000 | AID 588493, 2011;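 active = inhibition at 20 µM, scaled to each plate's controls, above about 33%, limit read from the data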
# Target sequence (O00487 whole entry, looked up): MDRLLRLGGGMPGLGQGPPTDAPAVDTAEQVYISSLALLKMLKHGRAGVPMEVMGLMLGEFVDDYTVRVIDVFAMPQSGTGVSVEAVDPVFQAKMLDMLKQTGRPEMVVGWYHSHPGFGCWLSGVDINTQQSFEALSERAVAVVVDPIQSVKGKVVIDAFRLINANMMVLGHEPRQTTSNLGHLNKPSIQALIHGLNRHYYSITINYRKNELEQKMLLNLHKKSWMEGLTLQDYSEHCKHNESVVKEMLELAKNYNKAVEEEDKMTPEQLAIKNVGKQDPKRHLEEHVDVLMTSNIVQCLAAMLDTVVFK
# CSN deneddyl inh = inhibitors of CSN-mediated cullin deneddylation, primary screen, biochemical, fluorescence polarization, uHTS. inhibition, % at 12.5 µM. hit rate 0.38% among 360,000. COP9 signalosome complex subunit 5 (Homo sapiens), Q92905. Purified CSN, SCF-Nedd8-OG deneddylation. AID 651999, 2013;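 active = pattern-corrected inhibition above about 35%, with an unprinted fluorescence ratio check between 0.5 and 1.5, limit read from the data, passing the limit was not always enough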
# Target sequence (Q92905 whole entry, looked up, one chain of several): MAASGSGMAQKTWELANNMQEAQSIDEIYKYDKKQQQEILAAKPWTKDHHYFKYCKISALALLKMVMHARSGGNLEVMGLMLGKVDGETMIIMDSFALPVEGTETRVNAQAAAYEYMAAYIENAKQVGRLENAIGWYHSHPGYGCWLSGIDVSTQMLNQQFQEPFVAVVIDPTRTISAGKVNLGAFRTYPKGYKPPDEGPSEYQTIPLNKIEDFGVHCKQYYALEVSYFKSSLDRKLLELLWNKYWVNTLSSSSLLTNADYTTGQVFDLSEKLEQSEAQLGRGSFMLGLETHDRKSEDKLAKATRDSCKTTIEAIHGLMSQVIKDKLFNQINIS
#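 Assay system: purified human Csn5 enzyme expressed in HEK293T cells; measure: % inhibition; also added: SCFSkp2-Nedd8OG substrate at 10 nM final; technique: fluorescence polarization; times: reaction 90 min, room temperature; medium: Tris buffer pH 7.5, NaCl, DTT, Tween-20, trehalose, ovalbumin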
# aDG glyco act = activators of alpha-DG glycosylation, primary screen, uHTS, Pro5-aDG cells, AlphaScreen | alpha-DG glycosylation AlphaScreen (IIH6); 0% Pro5, 100% B10-LARGE cell signal | activation, % at 10 µM | hit rate 0.22% among 360,000 | AID 624168, 2012;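 active = activation of at least 8% versus controls, or a plate z-score of at least 8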;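 note: Pro5 are CHO cells carrying HIG-tagged alpha-DG that lacks glycosylation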
# Xi reactivation = activators of inactive X chromosome reactivation, primary screen, imaging, XiGFP fibroblasts, GFP high-content imaging, set 2; XiGFP mouse fibroblasts, % GFP-positive cells imaging, 3 d; cells co-treated with 5-aza-dC sensitizer; scaled so ellipticine positive control = 100%; activation, % at 7.58 µM; hit rate 0.055% among 360,000; AID 743238, 2013;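 active = mean normalized replicate activation at least 10% and every replicate at or above 10%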
#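 Assay system – SV40-immortalized XiGFP fibroblast cells, line 68-5-11 · Buffer or medium – DMEM supplemented with 5-aza-dC as sensitizing agent · Dosing – one concentration, pinned · Benchmarks – positive control ellipticine, 6 µM final · Times – 3 days compound exposure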
# TPT1 inhibitor = Candida albicans TPT1 enzyme inhibitors, primary screen, biochemical, fluorescence polarization. hit rate 0.81% among 300,000. recombinant caTPT1, FP RNA substrate dephosphorylation. inhibition, % at 5 µM;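 active = inhibition above the mean of all tested compounds plus 3 SD, set per screening campaign, cut at about 24% in these data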
# HNF4A DNA FP = change in binding of human HNF4A to DNA, primary screen, biochemical, fluorescence polarization, FITC-DNA. Hepatocyte nuclear factor 4-alpha (Homo sapiens), P41235. 1 h. activity change, % at 10 µM. hit rate 0.3% among 360,000. AID 1224865, 2016; in the data active = activity change above about 30%, passing the limit was not always enough
# A number is an active result; . = inactive; / = no result shown. Hits are enriched below; roughly 1.3% of the tested compounds scored in any of these assays.
SMILES,Rpn11 block,CSN deneddyl inh,aDG glyco act,Xi reactivation,TPT1 inhibitor,HNF4A DNA FP
Cc1cc(/C=C(\C#N)C(=O)N2CCOCC2)c(C)n1C1CCCC1,.,110,.,.,.,.
CC(=O)Nc1cccc2c1O[C@@H](CN(C)C(=O)OC(C)(C)C)[C@H](C)CN(C)C2=O,/,/,/,.,/,/
O=C(CN1C(=O)/C(=C\c2ccco2)SC1=S)Nc1ccc(O)cc1C(=O)O,/,69.6,.,.,.,.
Cc1c(C(C)C)c(=O)n(-c2ccc(S(=O)(=O)NCc3ccccc3)cc2)n1C,.,.,8.4,.,.,.
O=C(NC1CCCCC1)N[C@H]1CC[C@@H](CC(=O)N2CCOCC2)O[C@@H]1CO,/,/,/,.,/,/
O=C1c2ccccc2C(=O)c2c1oc(C(F)(F)F)c2C(=O)c1ccccc1,.,.,8.8,/,.,.
O=C(Nc1ccccc1)c1oc2ccccc2c1NC(=O)C1CC1,.,.,.,.,.,61
Cc1ccc(C(=O)Nc2nc3c(s2)CCCC3)o1,.,.,.,/,.,.
O=C1NN(c2ccccc2)C(=O)/C1=C/c1ccc(Sc2ccc(Cl)cc2)o1,.,.,2.6,.,.,.
COC(=O)c1c(C)[nH]c(O)c1C=Nc1ccc(Oc2ccccc2)cc1,.,90,.,.,.,.
O=C(COc1ccc(/C=N/NC(=O)c2ccc(O)cc2)cc1)Nc1cccc([N+](=O)[O-])c1,.,59.0,.,.,.,.
N#CC1=C(N)SC(N)=C(C#N)C1CCC1CCCCC1,/,/,/,/,110,/
C[C@@H]1CCCCO[C@H](CN(C)Cc2ccc(C(=O)Nc3ccccc3N)cc2)[C@H](C)CN([C@@H](C)CO)C(=O)c2cc(N(C)C)ccc2O1,/,/,/,.,/,/
Cc1cc(=O)oc2cc(NC(=O)COc3ccccc3[N+](=O)[O-])ccc12,.,71,.,.,/,.
C[C@@H]1CN([C@@H](C)CO)C(=O)c2cc(C3=CCCC3)cnc2O[C@@H]1CN(C)C(=O)C1CC1,/,/,/,.,/,/
CCCn1c2c(c(O)c(C(=O)NCc3ccccc3)c1=O)CCCC2,.,.,.,/,.,.
Cc1noc(C)c1S(=O)(=O)Nc1ccc2c(c1)C(=O)N([C@H](C)CO)C[C@@H](C)[C@H](CN(C)Cc1ccc3c(c1)OCO3)OCCCC[C@@H](C)O2,/,/,/,.,/,/
Cc1cccn2cc(-c3ccc(NC(=O)Cc4ccccc4)cc3)nc12,.,.,.,.,.,40
N=c1n(Cc2ccccc2Cl)c2ccccc2n1CC(O)c1ccco1 (stereo unspecified),.,.,.,.,.,61.1
CCCC(O)C#Cc1cnc2c(c1)C(=O)N([C@H](C)CO)C[C@H](C)[C@H](CN(C)S(=O)(=O)c1ccc(OC)cc1)O2 (stereo partly specified),/,/,/,.,/,/
CCCNC(=O)Nc1ccc2c(c1)OC[C@H](C)N(C(=O)c1ccccc1F)C[C@@H](C)[C@H](OC)CN(C)C2=O,/,/,/,.,/,/
Nc1cc2nc3ccccc3oc-2cc1=O,54,.,.,/,.,.
COc1ccc(C(=O)Nc2ccc(-c3nnn(CC(=O)N4CCN(C(=O)c5ccco5)CC4)n3)cc2)cc1,.,80,.,.,.,.
COc1ccc(NC(=O)CCc2ccccc2)cc1S(=O)(=O)N1CCCCC1,.,.,.,141,/,.
C[C@H]1CN([C@@H](C)CO)C(=O)c2cc(NS(=O)(=O)c3ccc(Cl)cc3)ccc2O[C@H]1CN(C)C(=O)NC1CCCCC1,/,/,/,.,/,/
SMILES,Rpn11 block,CSN deneddyl inh,aDG glyco act,Xi reactivation,TPT1 inhibitor,HNF4A DNA FP
Cc1ccc(C(=O)Oc2oc(-c3ccccc3)nc2C=Nc2ccc(N(C)C)cc2)cc1,/,47,.,.,.,.
CC1CC(C)(C)CC2(C1)NC(=O)N(CC(=O)Nc1ccc3[nH]c(=O)[nH]c3c1)C2=O (stereo unspecified),.,73.2,.,.,/,.
COc1ccccc1-c1ccc(/C=C2/C=C(C)OC2=O)o1,.,.,.,.,.,.
CC1Sc2ccc(S(=O)(=O)N3CCC(C(=O)Nc4ccc(Cl)cc4)CC3)cc2NC1=O (stereo unspecified),/,.,.,.,.,41
COc1ccccc1-c1cn(CC[C@H]2CC[C@@H](NC(=O)C3CCC3)[C@@H](CO)O2)nn1,/,/,/,.,/,/
CC1Cc2ccccc2N1S(=O)(=O)c1cccs1 (stereo unspecified),/,57.5,.,/,.,114.7
CCCCCCCCN1C(=O)[C@H](CC(=O)NCCCN2CCCC2=O)C[C@@]2(C(=O)OC)CCCCC=C12,/,47.9,.,.,/,.
CC1(C)CC(=O)C(N=Nc2ccc(F)cc2)=C(O)C1,.,.,.,.,.,.
Nc1cc2nsnc2cc1Br,.,39,6.6,/,.,.
O=C1/C(=C/c2cccs2)Sc2ccccc21,.,.,.,.,.,.
CCCn1c(=N)n(CC(=O)c2ccc(OCC(=O)OC)cc2)c2ccccc21,.,.,.,.,.,.
CCC(/C=C1\Oc2ccc(OC)cc2N1C)=C\c1sc2ccccc2[n+]1CCCS(=O)(=O)[O-],/,73.2,.,.,/,.
O=C(Nc1ccc2nc(-c3cccs3)c(-c3cccs3)nc2c1)NC1CC1,37,.,.,/,.,.
C[C@@H]1CN([C@@H](C)CO)C(=O)c2cc(NC(=O)Nc3cccc4ccccc34)ccc2O[C@H]1CN(C)C(=O)Nc1ccc(F)cc1,/,/,/,.,/,/
O=C(O)CN1C(=O)/C(=C\c2cccc(OC(=O)c3ccco3)c2)SC1=S,.,.,.,.,.,.
O=[N+]([O-])c1ccc(NN=Cc2cccc3ccccc23)nc1,/,.,.,.,/,35
c1ccc(Oc2ccc(-n3cnnn3)cc2)cc1,.,.,.,/,.,57
C[C@@H]1CN([C@@H](C)CO)C(=O)Cc2cc(NC(=O)Nc3ccc4c(c3)OCO4)ccc2O[C@H]1CN(C)C(=O)Nc1ccc2c(c1)OCO2,/,/,/,.,/,/
COc1ccc(C[C@@H]2CCn3cc(nn3)COC[C@@H](Cc3ccccc3)NC2=O)cc1,/,/,/,.,/,/
O=S(=O)(Nc1nc(-c2ccco2)c(-c2ccco2)s1)c1ccc(F)cc1F,.,39,.,.,/,.
O=C(CCN1CCCCC1)NCC[C@@H]1CC[C@H](NC(=O)Cc2cccnc2)[C@H](CO)O1,/,/,/,.,/,/
CSC1=N/C(=C\c2ccc(Br)o2)C(=O)S1,.,43,.,/,.,.

# Screens (PubChem)
